Values after ≈ are worked out from the molar mass of the structure shown.
Experiments:
[1] = system: Mycolicibacterium smegmatis; test: Antimycobacterial activity against Mycobacterium smegmatis mc2155 after 48 hrs by microdilution resazurin assay; assay type: functional; settings: str. MC2 155, 48 h
How it was run: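 Inoculum of M. smegmatis mc²155 grown in Dubos medium + 10% ADC; twofold serial dilutions in Dubos broth, 500 to 0.9 µg/mL. DMSO and isoniazid controls. 48 h at 37 °C, then 0.01% resazurin added, further 24 h. Growth is read as blue-to-pink change plus OD 530–630 nm.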

[2] = system: Mycobacterium tuberculosis; test: Antimycobacterial activity against Mycobacterium tuberculosis H37Rv after 6 days by microdilution resazurin assay; assay type: functional; settings: 144 h
How it was run: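 M. tuberculosis H37Rv inoculum grown in Dubos medium with 10% ADC. Twofold dilutions in Dubos broth, 500 to 0.9 µg/mL, with DMSO and isoniazid controls. Incubated 6 days at 37 °C, then 0.01% resazurin added for 24 h more. Read by colour change (blue to pink) and OD 530–630 nm. MIC95 (>95% growth inhibition) derived by curve fitting.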

| SMILES | MIC95 [1] | MIC95 [2] |
| --- | --- | --- |
| CC1(C)CCc2cc(C(=O)c3ccccc3)ccc2O1 | 50 µg/mL (≈ 188 µM) | 30 µg/mL (≈ 113 µM) |
| C#CC(C)(C)Oc1cccc(-c2ccccc2)c1 | > 100 µg/mL | > 100 µg/mL |
| Oc1ccc2oc3ccccc3c2c1 |  | 25 µg/mL (≈ 136 µM) |
| CC1(C)CCc2cc(C(=O)c3ccccc3)c(O)cc2O1 | 4 µg/mL (≈ 14.2 µM) | 62 µg/mL (≈ 220 µM) |
| C#CC(C)(C)Oc1ccc(Oc2ccccc2)cc1 | > 100 µg/mL | > 100 µg/mL |
| Oc1ccc2oc3ccc(O)cc3c2c1 | 15 µg/mL (≈ 74.9 µM) | 15 µg/mL (≈ 74.9 µM) |
| CC1(C)C=Cc2cc3oc4ccccc4c3c(Br)c2O1 | 120 µg/mL (≈ 365 µM) | 30 µg/mL (≈ 91.1 µM) |
| O=C(c1ccc(O)cc1)c1ccc(O)cc1 | 62 µg/mL (≈ 289 µM) | 125 µg/mL (≈ 584 µM) |
| CC1(C)CCc2cc(Cc3ccccc3)ccc2O1 | > 500 µg/mL | 30 µg/mL (≈ 119 µM) |
| CC(=O)c1cc2oc3ccccc3c2c2c1OC(C(C)C)C2 (stereo unspecified) | > 500 µg/mL | > 500 µg/mL |
| CC1(C)C=Cc2cc(Oc3ccccc3)ccc2O1 | 70 µg/mL (≈ 277 µM) | > 500 µg/mL |
| CC1(C)C=Cc2cc3oc4ccccc4c3cc2O1 | 20 µg/mL (≈ 79.9 µM) | 35 µg/mL (≈ 140 µM) |
| CC1(C)C=Cc2c(ccc3oc4ccccc4c23)O1 | 10 µg/mL (≈ 40 µM) | 10 µg/mL (≈ 40 µM) |
| CC1(C)C=Cc2cc(C(O)c3ccccc3)ccc2O1 (stereo unspecified) | 20 µg/mL (≈ 75.1 µM) | 20 µg/mL (≈ 75.1 µM) |
| CC1(C)CCc2cc3oc4ccccc4c3cc2O1 | 40 µg/mL (≈ 159 µM) | > 500 µg/mL |
| CC1(C)C=Cc2cc(C(=O)c3ccc(O)cc3)ccc2O1 | 32 µg/mL (≈ 114 µM) | 62 µg/mL (≈ 221 µM) |

| SMILES | MIC95 [1] | MIC95 [2] |
| --- | --- | --- |
| C#CC(C)(C)Oc1ccc2oc3ccc(C(C)=O)cc3c2c1 | > 100 µg/mL | > 100 µg/mL |
| CC1(C)C=Cc2cc(-c3ccccc3)ccc2O1 | > 500 µg/mL | > 500 µg/mL |
| CC1(C)CCc2c(c(Br)cc3oc4ccccc4c23)O1 | > 500 µg/mL | > 500 µg/mL |
| CC1(C)C=Cc2cc(C(=O)c3ccccc3)ccc2O1 | 20 µg/mL (≈ 75.7 µM) | 40 µg/mL (≈ 151 µM) |
| CC1(C)CCc2c(ccc3oc4ccccc4c23)O1 | 10 µg/mL (≈ 39.6 µM) | 10 µg/mL (≈ 39.6 µM) |
| CC(=O)c1ccc2oc3ccc(C(C)=O)cc3c2c1 | 5 µg/mL (≈ 19.8 µM) | 10 µg/mL (≈ 39.6 µM) |
| CC(=O)c1ccc2oc3ccc4c(c3c2c1)C=CC(C)(C)O4 | > 500 µg/mL | > 500 µg/mL |
| CC1(C)C=Cc2c(ccc3oc4c(c23)CCCC4)O1 | > 500 µg/mL | 120 µg/mL (≈ 472 µM) |
| C#CC(C)(C)Oc1ccc(-c2ccccc2)cc1 | > 100 µg/mL | > 100 µg/mL |
| C#CC(C)(C)Oc1ccc2oc3c(c2c1)CCCC3 | > 100 µg/mL | > 100 µg/mL |
| CC(=O)c1cc2oc3ccccc3c2c2c1OC(C)(C)CC2 | > 500 µg/mL | > 500 µg/mL |
| CC(=O)c1ccc2oc3ccc(O)cc3c2c1 | > 500 µg/mL | 8 µg/mL (≈ 35.4 µM) |
| CC1(C)C=Cc2cc(C(O)c3cccnc3)ccc2O1 (stereo unspecified) | 62 µg/mL (≈ 232 µM) | 62 µg/mL (≈ 232 µM) |
| Oc1ccc2oc3c(c2c1)CCCC3 | 31 µg/mL (≈ 165 µM) | 500 µg/mL (≈ 2660 µM) |
| NNC(=O)c1ccncc1 [ISONIAZID] | 12 µg/mL (≈ 87.5 µM) | 0.1 µg/mL (≈ 0.729 µM) |
